How the values were obtained:
[1] = molecular target: Amyloid-beta precursor protein (Homo sapiens, UniProt P05067); experiment: Displacement of [3H]PIB from beta amyloid in brain homogenate from Alzheimer's patient; type: tissue-based
Outline: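 Competition binding against [3H]PIB (0.05 nM final) in postmortem AD gray-matter homogenate prepared in PBS pH 7.4. Inhibitors at 10^-5 to 10^-12 mol/L (PBS, under 1% DMSO), incubated 37 °C for 1 h. Bound radioligand was collected by GF/B vacuum filtration, washed three times with PBS and scintillation-counted. Nonspecific binding was defined with 10 µM PIB. Ki was obtained by nonlinear regression.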

[2] = Partition coefficient, log P of the compound; type: physicochemical; settings: octanol/water
Outline: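 Shake-flask logP using the [125I] radioligand (RCP >98%) in n-octanol and 0.1 M phosphate buffer pH 7.4. Mixture vortexed 3 min at room temperature and centrifuged 3500 rpm for 5 min. Both phases were weighed and counted; logP is log of the cpm/g octanol to cpm/g buffer ratio. The octanol phase was repartitioned until values were consistent; done in triplicate.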

[3] = test system: Brain; experiment: Biodistribution in Swiss-Webster mouse brain at 0.185 MBq, iv after 2 mins; type: ADME, organism-based; settings: in vivo
Outline: (§1)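 Radioiodinated tracer in saline/ethylene glycol/ethanol/HCl vehicle, single tail-vein injection under anesthesia into 2-month-old Swiss-Webster mice (n = 3 per time point). Animals killed by heart puncture at 2, 30 and 60 min; brain removed, weighed and gamma-counted. Uptake expressed as % injected dose per gram.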

[4] = test system: Brain; experiment: Biodistribution in Swiss-Webster mouse brain at 0.185 MBq, iv after 30 mins; type: ADME, organism-based; settings: in vivo, 0.5 h; outline: as §1
[5] = test system: Brain; experiment: Biodistribution in Swiss-Webster mouse brain at 0.185 MBq, iv after 60 mins; type: ADME, organism-based; settings: in vivo, 1 h; outline: as §1

Amyloid-beta precursor protein, sequence (P05067 whole entry): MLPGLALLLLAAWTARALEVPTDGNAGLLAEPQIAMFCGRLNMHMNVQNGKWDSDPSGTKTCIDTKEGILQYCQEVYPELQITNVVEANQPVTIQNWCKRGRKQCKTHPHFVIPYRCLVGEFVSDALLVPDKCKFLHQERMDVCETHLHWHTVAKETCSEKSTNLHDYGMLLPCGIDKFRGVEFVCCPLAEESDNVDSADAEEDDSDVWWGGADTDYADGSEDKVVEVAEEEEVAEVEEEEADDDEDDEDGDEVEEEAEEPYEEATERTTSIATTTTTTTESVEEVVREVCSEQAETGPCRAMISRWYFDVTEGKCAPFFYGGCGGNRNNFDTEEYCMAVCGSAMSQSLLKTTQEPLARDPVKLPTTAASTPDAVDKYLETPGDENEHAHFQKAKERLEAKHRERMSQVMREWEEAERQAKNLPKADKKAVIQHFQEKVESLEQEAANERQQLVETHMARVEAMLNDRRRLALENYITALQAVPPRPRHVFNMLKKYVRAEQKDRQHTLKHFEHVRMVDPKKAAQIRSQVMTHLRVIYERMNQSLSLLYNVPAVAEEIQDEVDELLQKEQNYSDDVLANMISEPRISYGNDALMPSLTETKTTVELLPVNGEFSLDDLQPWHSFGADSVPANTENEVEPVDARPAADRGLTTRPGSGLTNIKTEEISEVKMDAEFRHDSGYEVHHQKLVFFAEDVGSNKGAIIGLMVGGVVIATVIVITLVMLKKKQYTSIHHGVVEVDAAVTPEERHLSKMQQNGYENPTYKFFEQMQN

Row | SMILES | Ki [1] | also measured
1 | Nc1ccc(-c2nc3ccc(-c4nc5ccc(F)cc5s4)cc3s2)cc1 | 36 nM | 
2 | Nc1ccc(-c2nc3ccc(-c4nc5ccccc5s4)cc3s2)cc1[125I] |  | logP [2]: 2.7; Drug uptake [3]: 3.71 % ID/g; Drug uptake [4]: 0.78 % ID/g; Drug uptake [5]: 0.43 % ID/g
3 | CNc1ccc(-c2nc3ccc(-c4nc5ccc(F)cc5s4)cc3s2)cc1 | 27 nM | 
4 | Nc1ccc(-c2nc3ccc(-c4nc5ccc(Cl)cc5s4)cc3s2)cc1 | 34 nM | 
5 | Nc1ccc(-c2nc3ccc(-c4nc5ccccc5s4)cc3s2)cc1 | 25 nM | 

The remaining compounds from weak to strong by Ki [1], led by results:

Row | Ki [1] | SMILES | also measured
6 | 25 nM | COc1ccc2nc(-c3ccc4nc(-c5ccc(N)cc5)sc4c3)sc2c1 | 
7 | 23 nM | CN(C)c1ccc(-c2nc3ccc(-c4nc5ccc(F)cc5s4)cc3s2)cc1 | 
8 | 22 nM | CNc1ccc(-c2nc3ccc(-c4nc5ccccc5s4)cc3s2)cc1 | 
9 | 21 nM | Nc1ccc(-c2nc3ccc(-c4nc5ccccc5s4)cc3s2)cc1I | logP [2]: 2.7
10 | 6.8 nM | CNc1ccc(-c2nc3ccc(-c4nc5ccc(Cl)cc5s4)cc3s2)cc1 | 

Reference: ChEMBL document CHEMBL1147186, “Dibenzothiazoles as novel amyloid-imaging agents” (Bioorg Med Chem, 2007)
